{"data": "Measurements gathered from unrelated publications", "target": "Homeodomain-interacting protein kinase 2 (HIPK2, Homo sapiens, UniProt Q9H2X6)", "note": "Each line is one published result; the experiments were not run side by side."}
{"Compound": "O=C1NC(c2ccccn2)Sc2ccccc21 (stereo not drawn)", "test": "cell-free assay, competition with immobilised ligand", "setting": "1 µM", "quantity": "remaining binding", "value": "80%"}
{"Compound": "N#Cc1cccc(Nc2nc3cc(C(=O)O)ccc3c3cncnc23)c1", "test": "enzyme activity, inhibitor, radiometric", "setting": "1 µM", "quantity": "remaining activity", "value": "3%"}
{"Compound": "O=C1NC(=O)c2cc(Nc3ccc(F)cc3)c(Nc3ccc(F)cc3)cc21", "test": "cell-free assay", "setting": "0.5 µM", "quantity": "remaining signal", "value": "96.6%"}
{"Compound": "Cc1cc(NC(=O)c2cccc3cc(-c4cccc5[nH]nc(N)c45)ccc23)ccc1F", "test": "enzyme activity, inhibitor", "setting": "0.1 µM", "quantity": "activity vs control", "value": "103%"}
{"Compound": "COc1cc(-c2cc(-c3ccc(N4CCNCC4)cc3)cnc2C)cc(OC)c1OC", "test": "enzyme activity, inhibitor", "setting": "1 µM", "quantity": "inhibition", "value": "2%"}
{"Compound": "O=C(O)c1ccc2c(c1)nc(NCCc1cccc(Cl)c1)c1ccncc12", "test": "enzyme activity, inhibitor, radiometric", "setting": "1 µM", "quantity": "remaining activity", "value": "20%"}
{"Compound": "CCCCN(CCCC)C(=O)CN1C[C@H](c2cc(OC)c3c(c2)OCO3)[C@@H](C(=O)O)[C@@H]1CC(C)(C)CCC", "test": "cell-free assay, competition with immobilised ligand", "setting": "1 µM", "quantity": "remaining binding", "value": "82.3%"}
{"Compound": "CCCS(=O)(=O)Nc1ccc(F)c(C(=O)c2c[nH]c3ncc(-c4ccc(Cl)cc4)cc23)c1F", "test": "enzyme activity, inhibitor", "setting": "1 µM", "quantity": "inhibition", "value": "< 10%"}
{"Compound": "COc1ccc2c(c1)O[C@H](c1ccc(OC)c(OC)c1)C[C@@H]2NC(=O)C1(c2ccc3c(c2)OC(F)(F)O3)CC1", "test": "cell-free assay, competition with immobilised ligand", "setting": "1 µM", "quantity": "remaining binding", "value": "98%"}
{"Compound": "Cc1ccc(Nc2nccc(N(C)c3ccc4c(C)n(C)nc4c3)n2)cc1S(N)(=O)=O", "test": "enzyme activity, inhibitor", "setting": "10 µM", "quantity": "inhibition", "value": "21%"}
{"Compound": "Clc1ccc(Nc2nnc(Cc3ccncc3)c3ccccc23)cc1", "test": "cell-free assay", "setting": "0.5 µM", "quantity": "remaining signal", "value": "101%"}
{"Compound": "CC(=O)N1CCC(c2ccc(C(=O)NC3=NCCN3)cc2C(F)(F)F)CC1", "test": "cell-free assay, competition with immobilised ligand", "setting": "1 µM", "quantity": "remaining binding", "value": "100%"}
{"Compound": "CC/C(=N\\NC(=O)NCc1cccc(O)c1)c1ccc(O)c(C)c1O", "test": "enzyme activity, inhibitor", "setting": "0.1 µM", "quantity": "inhibition", "value": "2.1%"}
{"Compound": "COc1cc(/C=C/C(=O)CC(=O)/C=C/c2ccc(O)c(OC)c2)ccc1O", "test": "enzyme activity, inhibitor", "setting": "1 µM", "quantity": "activity vs control", "value": "54%"}
{"Compound": "COc1cc2ncnc(Nc3ccc(Oc4ccccc4)cc3C)c2cc1OC", "test": "enzyme activity, inhibitor", "setting": "1 µM", "quantity": "inhibition", "value": "3%"}
{"Compound": "O=C(O)c1ccc2c(c1)nc(Nc1cccc(F)c1)c1ccncc12", "test": "enzyme activity, inhibitor, radiometric", "setting": "1 µM", "quantity": "remaining activity", "value": "-1%"}
{"Compound": "N#Cc1ccc(Nc2ccc3[nH]c(=O)[nH]c3c2)c(Cl)c1", "test": "cell-free assay, competition with immobilised ligand", "setting": "1 µM", "quantity": "remaining binding", "value": "100%"}
{"Compound": "O=C(O)c1ccc2c(c1)nc(Nc1ccc3ccccc3c1)c1ccncc12", "test": "enzyme activity, inhibitor, radiometric", "setting": "1 µM", "quantity": "remaining activity", "value": "4%"}
{"Compound": "Cc1ccc(NC(=O)c2ccc(C)c(C(F)(F)F)c2)cc1C#Cc1nn(C2CCC(O)CC2)c2ncnc(N)c12 (stereo not drawn)", "test": "cell-free assay", "setting": "10 µM", "quantity": "remaining signal", "value": "99%"}
{"Compound": "COc1cccc(CCNc2nc3cc(C(=O)O)ccc3c3cnccc23)c1", "test": "enzyme activity, inhibitor, radiometric", "setting": "1 µM", "quantity": "remaining activity", "value": "10%"}
{"Compound": "NS(=O)(=O)c1cc(NC(=O)Cc2ccccc2)ccc1Oc1cccc(Cl)c1", "test": "cell-free assay, competition with immobilised ligand", "setting": "1 µM", "quantity": "remaining binding", "value": "62%"}
{"Compound": "N#Cc1cccc(Nc2nc3cc(C(=O)O)ccc3c3cnccc23)c1", "test": "enzyme activity, inhibitor, radiometric", "setting": "1 µM", "quantity": "remaining activity", "value": "-1%"}
{"Compound": "Cc1c(NC(=O)c2cc(C(N)=O)nc3cc(F)ccc23)c(C(F)(F)F)nn1Cc1ccc(C#N)cc1", "test": "cell-free assay, competition with immobilised ligand", "setting": "1 µM", "quantity": "remaining binding", "value": "83%"}
{"Compound": "COc1cccc(CCNc2nc3cc(C(=O)O)ccc3c3cncnc23)c1", "test": "enzyme activity, inhibitor, radiometric", "setting": "1 µM", "quantity": "remaining activity", "value": "22%"}
{"Compound": "CN([C@@H]1CCc2c(CC(=O)O)c3ccccc3n2C1)S(=O)(=O)c1ccc(F)cc1", "test": "cell-free assay, competition with immobilised ligand", "setting": "1 µM", "quantity": "remaining binding", "value": "100%"}
{"Compound": "O=C(O)c1ccc2c(c1)nc(Nc1ccccc1)c1ccncc12", "test": "enzyme activity, inhibitor, radiometric", "setting": "1 µM", "quantity": "remaining activity", "value": "10%"}
{"Compound": "CCN(CC)CCNC(=O)c1c(C)[nH]c(/C=C2\\C(=O)Nc3ccc(F)cc32)c1C", "test": "enzyme activity, inhibitor", "setting": "0.3 µM", "quantity": "inhibition", "value": "20%"}
